Source: ChEMBL document CHEMBL1833955, “Optimization of (arylpiperazinylbutyl)oxindoles exhibiting selective 5-HT₇ receptor antagonist activity” (J Med Chem, 2011)

Columns and labels:
[1] = Plasma concentration in NMRI mouse at 10 mg/kg, ip after 30 mins by HPLC-MS/MS analysis; format: ADME, organism-based; parameters: dose 10 mg/kg, route intraperitoneal
Summary of the method: (§1)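 Male NMRI mice, 25–30 g, given four compounds together ip as a cassette suspension in 0.4% methyl cellulose (n = 3/dose). After 30 min, vena cava blood and brain collected. Brain homogenised in 4 volumes of water; samples extracted with acetonitrile–water 3:1 and analysed by gradient HPLC-MS/MS against spiked calibrators. Brain/plasma given as percentage.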

[2] = Drug level in NMRI mouse brain at 10 mg/kg, ip after 30 mins by HPLC/MS/MS analysis; format: ADME, organism-based; parameters: dose 10 mg/kg, route intraperitoneal; conditions: read-out: Drug uptake; summary of the method: as §1
[3] = biological target: T1, 5-hydroxytryptamine receptor 1A (Rattus norvegicus, UniProt P19327); assay: Displacement of [3H]8-OH-DPAT from 5-HT1A receptor in rat frontal cortex membrane after 45 mins by scintillation counting; format: cell membranes
T1 sequence (P19327 whole entry): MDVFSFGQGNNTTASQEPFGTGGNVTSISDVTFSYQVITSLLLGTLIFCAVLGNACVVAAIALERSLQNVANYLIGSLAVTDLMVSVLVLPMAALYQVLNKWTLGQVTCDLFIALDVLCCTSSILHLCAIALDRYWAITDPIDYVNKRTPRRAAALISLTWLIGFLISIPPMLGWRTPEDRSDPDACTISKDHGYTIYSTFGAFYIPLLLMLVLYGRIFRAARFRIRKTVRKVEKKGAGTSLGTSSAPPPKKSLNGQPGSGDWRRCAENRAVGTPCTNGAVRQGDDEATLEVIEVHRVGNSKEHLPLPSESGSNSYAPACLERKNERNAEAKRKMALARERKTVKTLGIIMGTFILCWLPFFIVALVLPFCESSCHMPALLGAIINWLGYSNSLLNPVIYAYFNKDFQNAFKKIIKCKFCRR
Summary of the method: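 Membranes from adult rat frontal cortex, prepared in 50 mM Tris-HCl pH 7.7 with washes and a 37 °C preincubation. Incubation buffer: 6.66 mM CaCl2, 16.66 μM pargyline, 0.166% ascorbic acid. Ligand 1.5 nM [3H]8-OH-DPAT; 10 μM 5-HT defines nonspecific binding. 45 min at 25 °C, GF/B filtration, scintillation counting. Triplicates; Ki from two nine-point curves, single-site fit.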

[4] = biological target: T2, Adrenergic receptor alpha-1 (Rattus norvegicus, UniProt P15823+P23944+P43140); assay: Displacement of [3H]prazosin from alpha1-adrenergic receptor in rat frontal cortex membrane after 45 mins by scintillation spectrometry; format: cell membranes
T2 sequence (P15823 whole entry): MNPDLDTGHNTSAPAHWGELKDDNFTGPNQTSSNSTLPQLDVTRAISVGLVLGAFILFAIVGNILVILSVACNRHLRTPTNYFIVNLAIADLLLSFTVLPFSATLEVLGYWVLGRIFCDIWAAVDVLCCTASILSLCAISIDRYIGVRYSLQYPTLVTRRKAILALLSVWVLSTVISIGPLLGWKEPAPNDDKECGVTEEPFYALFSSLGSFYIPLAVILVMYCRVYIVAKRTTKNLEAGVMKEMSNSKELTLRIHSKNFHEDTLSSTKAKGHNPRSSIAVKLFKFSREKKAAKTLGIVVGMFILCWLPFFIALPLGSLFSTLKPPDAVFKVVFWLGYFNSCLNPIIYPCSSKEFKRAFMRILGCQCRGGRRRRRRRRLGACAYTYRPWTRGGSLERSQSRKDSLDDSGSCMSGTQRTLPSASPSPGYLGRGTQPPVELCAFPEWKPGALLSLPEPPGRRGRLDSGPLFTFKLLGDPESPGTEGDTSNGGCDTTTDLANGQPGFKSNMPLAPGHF
T2 sequence (P23944 whole entry): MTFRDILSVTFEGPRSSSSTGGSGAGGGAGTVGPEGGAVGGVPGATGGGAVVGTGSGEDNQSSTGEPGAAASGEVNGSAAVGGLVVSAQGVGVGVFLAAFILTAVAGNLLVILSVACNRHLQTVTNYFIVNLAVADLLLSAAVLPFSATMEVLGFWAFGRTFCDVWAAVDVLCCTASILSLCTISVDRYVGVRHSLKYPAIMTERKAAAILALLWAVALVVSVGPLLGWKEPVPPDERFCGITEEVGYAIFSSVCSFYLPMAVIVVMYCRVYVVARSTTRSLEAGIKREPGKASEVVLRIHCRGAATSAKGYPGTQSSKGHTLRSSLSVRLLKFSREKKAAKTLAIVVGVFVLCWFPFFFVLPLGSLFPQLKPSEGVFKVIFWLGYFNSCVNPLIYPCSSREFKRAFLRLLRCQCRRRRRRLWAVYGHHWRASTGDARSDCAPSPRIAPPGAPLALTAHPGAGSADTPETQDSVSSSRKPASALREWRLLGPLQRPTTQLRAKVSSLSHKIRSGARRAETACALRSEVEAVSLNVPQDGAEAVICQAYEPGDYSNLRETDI
T2 sequence (P43140 whole entry): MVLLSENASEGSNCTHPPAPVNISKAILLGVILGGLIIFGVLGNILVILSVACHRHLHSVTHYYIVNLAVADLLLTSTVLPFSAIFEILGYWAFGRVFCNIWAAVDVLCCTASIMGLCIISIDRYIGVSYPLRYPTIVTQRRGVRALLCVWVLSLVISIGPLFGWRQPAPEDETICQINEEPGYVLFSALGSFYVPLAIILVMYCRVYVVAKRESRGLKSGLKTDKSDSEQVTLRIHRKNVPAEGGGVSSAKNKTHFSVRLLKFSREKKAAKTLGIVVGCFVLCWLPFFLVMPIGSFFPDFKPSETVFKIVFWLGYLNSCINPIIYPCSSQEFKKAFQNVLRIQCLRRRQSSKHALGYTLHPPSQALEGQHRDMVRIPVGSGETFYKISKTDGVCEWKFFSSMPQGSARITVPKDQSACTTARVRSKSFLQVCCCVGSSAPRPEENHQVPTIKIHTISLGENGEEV
Summary of the method: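 Rat frontal cortex tissue frozen on dry ice, homogenised in 50 mM Tris-HCl pH 7.7 and washed by centrifugation. [3H]prazosin at 0.6 nM; 10 μM prazosin defines nonspecific binding. 45 min at 25 °C, GF/B filtration, scintillation counting. Triplicates; Ki from two nine-concentration curves fitted to a single-site model.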

[5] = Selectivity ratio of Ki for 5-HT1A receptor in rat frontal cortex membrane to Ki for human 5-HT7 receptor; format: cell membranes
[6] = Selectivity ratio of Ki for alpha1-adrenergic receptor in rat frontal cortex membrane to Ki for human 5-HT7 receptor; format: cell membranes
[7] = Metabolic stability in human liver microsomes after 60 mins by HPLC-MS/MS analysis; format: ADME, Microsome; conditions: read-out: Stability
Summary of the method: (§2)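 Test compound at 100 nM final incubated with rat or human liver microsomes (0.33 mg/mL) at 37 °C for 0, 5, 15, 30 and 60 min. Buffer Tris-HCl pH 7.4 with Mg2+ and BSA. Reaction started with NADPH and stopped with ice-cold MeOH. Parent compound measured by HPLC-MS/MS, positive-ion MRM.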

[8] = Metabolic stability in rat liver microsomes after 60 mins by HPLC-MS/MS analysis; format: ADME, Microsome; conditions: read-out: Stability; summary of the method: as §2
[9] = Plasma concentration in NMRI mouse at 3 mg/kg, ip after 30 mins by HPLC-MS/MS analysis; format: ADME, organism-based; parameters: dose 3 mg/kg, route intraperitoneal; summary of the method: as §1
[10] = Drug level in NMRI mouse brain at 3 mg/kg, ip after 30 mins by HPLC/MS/MS analysis; format: ADME, organism-based; parameters: dose 3 mg/kg, route intraperitoneal; conditions: read-out: Drug uptake; summary of the method: as §1
Mus musculus [11] = assay: Anxiolytic activity in ip dosed NMRI mouse assessed as behavioral activity administered 30 mins prior to test measured up to 5 mins by light-dark test; format: functional; conditions: read-out: MED
Summary of the method: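 Male NMRI mice, 25–33 g, housed in the dark, dosed ip 30 min before test. Each mouse placed in the centre of the lit side of an automated two-compartment chamber under a 2-lx light. Activity recorded for 5 min: time in each area, transitions, horizontal and vertical activity. Means ± SEM, one-way ANOVA with Duncan's test; MED reported.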

[12] = Plasma concentration in NMRI mouse at 1 mg/kg, ip after 30 mins by HPLC-MS/MS analysis; format: ADME, organism-based; parameters: dose 1 mg/kg, route intraperitoneal; summary of the method: as §1
[13] = Drug level in NMRI mouse brain at 1 mg/kg, ip after 30 mins by HPLC/MS/MS analysis; format: ADME, organism-based; parameters: dose 1 mg/kg, route intraperitoneal; conditions: read-out: Drug uptake; summary of the method: as §1
[14] = biological target: T3, 5-hydroxytryptamine receptor 1A (Rattus norvegicus) (UniProt P19327); assay: Displacement of [3H]8-OH-DPAT from 5-HT1A receptor in rat frontal cortex membrane at 10^-7 M after 45 mins by scintillation counting; format: cell membranes
T3 sequence (whole entry): T1 sequence (P19327 whole entry)

Mus musculus [15] = assay: Antidepressant activity in ip dosed NMRI mouse assessed as decrease in immobility time administered 30 mins prior to test measured last 4 mins of 6 mins testing period by forced swimming test; format: functional; conditions: read-out: MED
Summary of the method: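 Mice given drug or vehicle ip 30 min before test. Each mouse placed in a 17.7 cm high, 12 cm diameter glass cylinder holding 25 °C water to 12.5 cm depth, four mice at a time. Immobility (floating, only movements keeping head above water) timed over the last 4 min of a 6 min session.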

[16] = biological target: 5-hydroxytryptamine receptor 7 (Homo sapiens, UniProt P34969); assay: Displacement of [3H]CT from human 5-HT7 receptor expressed in CHO cells by scintillation spectrometry; format: cell-based
Chain of 5-hydroxytryptamine receptor 7 (P34969 whole entry): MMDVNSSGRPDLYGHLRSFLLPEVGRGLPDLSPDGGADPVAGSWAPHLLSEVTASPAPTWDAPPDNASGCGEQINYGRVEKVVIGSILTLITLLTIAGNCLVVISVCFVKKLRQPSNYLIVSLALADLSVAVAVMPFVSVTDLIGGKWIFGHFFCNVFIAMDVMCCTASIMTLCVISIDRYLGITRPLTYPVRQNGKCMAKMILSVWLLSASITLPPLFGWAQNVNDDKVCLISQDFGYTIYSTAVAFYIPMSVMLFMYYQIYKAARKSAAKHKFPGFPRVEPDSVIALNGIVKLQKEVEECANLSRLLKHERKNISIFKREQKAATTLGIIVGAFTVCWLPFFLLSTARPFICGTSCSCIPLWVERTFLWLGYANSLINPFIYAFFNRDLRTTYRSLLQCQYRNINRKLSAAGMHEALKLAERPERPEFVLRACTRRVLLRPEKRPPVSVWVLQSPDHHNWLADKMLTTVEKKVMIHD
Summary of the method: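 Cloned human 5-HT7 receptor from CHO cells, run under the supplier's recommended conditions with [3H]CT. Nonspecific binding with 25 μM clozapine. Ended by GF/C filtration, then scintillation counting. Ki taken from two nine-concentration displacement curves run in triplicate, single-site fit.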

Rattus norvegicus = assay: Anxiolytic activity in ip dosed Wistar rat assessed as number of punished licks administered 30 mins prior to test by conflict drinking Vogel test; format: functional; conditions: read-out: MED
Summary of the method: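 Male Wistar rats, 160–180 g, water-deprived 48 h and fasted 24 h. Drug or vehicle given ip 30 min before testing, carried out in a quiet room at 23 °C between 07:30 and 13:00. Modified Vogel procedure. Mean ± SEM tolerated shocks per group, one-way ANOVA with Duncan's test; MED reported.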

| Compound | concentration at 0.5 h [1] [nM] | concentration at 0.5 h [2] [nM] | Ki [3] [nM] | Ki [4] [nM] | Ratio Ki [5] | Ratio Ki [6] | remaining at 1 h [7] [%] | remaining at 1 h [8] [%] | concentration at 0.5 h [9] [nM] | concentration at 0.5 h [10] [nM] | minimal effective dose (Mus musculus [11]) [mg/kg] | concentration at 0.5 h [12] [nM] | concentration at 0.5 h [13] [nM] | inhibition [14] [%] | minimal effective dose (Mus musculus [15]) [mg/kg] | Ki [16] [nM] | minimal effective dose (Rattus norvegicus) [mg/kg] |
| --- | --- | --- | --- | --- | --- | --- | --- | --- | --- | --- | --- | --- | --- | --- | --- | --- | --- |
| O=C1Nc2ccccc2C1CCCCN1CCN(c2cccc(Cl)c2)CC1 (centres undefined) | 744 | 4310 | 66 | 26 | 135 | 53 | 39 | 9 | 114 | 827 | > 10 | 21 | 216 |  |  |  |  |
| CCC1(CCCCN2CCN(c3ccc(F)cc3)CC2)C(=O)Nc2ccccc21 (centres undefined) | 168 | 364 |  | 39 | > 100 | 91 | 34 | 8 | 178 | 431 |  | 34 | 62 | 10 | > 10 |  |  |
| CCC1(CCCCN2CCN(c3ccc(Cl)c(Cl)c3)CC2)C(=O)Nc2ccccc21 (centres undefined) | 861 | 1150 |  | 125 | > 100 | 208 | 29 | 13 | 174 | 223 |  | 31 | 43 | 11 | > 10 | 0.6 |  |
| CCC1(CCCCN2CCN(c3ccc(Cl)cc3)CC2)C(=O)Nc2ccc(Cl)cc21 (centres undefined) | 8 | 27 |  | 175 | > 100 | 159 | 23 | 21 | 14 | 23 |  | 10 | 17 | 0 | > 10 | 1.1 |  |
| CCC1(CCCCN2CCN(c3cccc(Cl)c3)CC2)C(=O)Nc2ccccc21 (centres undefined) | 272 | 824 | 46 | 31 | 115 | 78 | 31 | 4 | 168 | 613 | > 20 | 22 | 65 |  |  | 0.4 | > 10 |
| CCC1(CCCCN2CCN(c3ccc(Cl)cc3)CC2)C(=O)Nc2c(Cl)cc(Cl)cc21 (centres undefined) |  |  |  | 110 | > 100 | 12 | 53 | 76 |  |  | 1 |  |  | 5 | > 30 | 9.5 | 5 |
| CCC1(CCCCN2CCN(c3ccc(Cl)cc3)CC2)C(=O)Nc2c1cc(Cl)c(F)c2Cl (centres undefined) |  |  |  | 380 |  | 4 | 76 | 72 |  |  | > 10 |  |  | 10 | > 30 | 96 | > 20 |
| CCC1(CCCCN2CCN(c3ccc(Cl)cc3)CC2)C(=O)Nc2cc(F)ccc21 (centres undefined) | 177 | 135 |  | 215 | > 100 | 272 | 29 | 9 | 130 | 99 | > 10 | 46 | 33 | 9 |  |  |  |
| CCC1(CCCCN2CCN(c3ccc(Cl)cc3)CC2)C(=O)Nc2ccccc21 (centres undefined) | 399 | 379 |  | 93 | > 100 | 245 | 34 | 9 | 245 | 141 | > 10 | 70 | 42 | 11 |  |  |  |
